Measured values pooled from the literature.
Protocols differ between the studies behind these lines.
Cell line: MCF7
Effect on: cell growth or viability

Compound	technique	time	IC50 [µM]
Oc1ncnc2cc(Nc3nc(-c4ccc(Cl)cc4)cs3)ccc12	MTT		4.14
CN(C)C/C=N/NC(=O)Nc1cc2c(Nc3ccc(F)c(Cl)c3)ncnc2cc1O[C@H]1CCOC1	MTT	72 h	5.72
CC1(C)CC[C@]2(C(=O)O)CC[C@]3(C)C(=CC[C@@H]4[C@@]5(C)CC[C@H](O)C(C)(C)[C@@H]5CC[C@]43C)[C@@H]2C1	MTT	48 h	> 100
O=C1Nc2c(C(F)(F)F)cccc2[C@@]1(c1ccc(O)cc1)N1CCC(F)(F)C1	resazurin	72 h	0.022
Cc1ccc(-c2csc(Nc3ccc4c(O)ncnc4c3)n2)cc1	MTT		6.28
C[C@H]1[C@@H](O)O[C@@H]2O[C@@]3(C)CC[C@H]4[C@H](C)CC[C@@H]1[C@@]24OO3	CCK-8	48 h	> 50
CC/C(=C(\c1ccc(O)cc1)c1ccc(OCCN(C)C)cc1)c1ccccc1		5 days	4.22
O=C(N/N=C/c1cccn1CCN1CCCCC1)Nc1cc2c(Nc3ccc(F)c(Cl)c3)ncnc2cc1O[C@H]1CCOC1	MTT	72 h	2.41
O=S(=O)(NN=Cc1cn(CCN2CCOCC2)c2ccccc12)c1ccc2ccccc2c1	MTT	48 h	29.9
CN(C)CCCn1cccc1/C=N/NC(=O)Nc1cc2c(Nc3ccc(F)c(Cl)c3)ncnc2cc1O[C@H]1CCOC1	MTT	72 h	6.17
COCO[C@H]1C[C@H]2OC(C)(C)OC[C@]23[C@@H]2[C@@H](CC[C@]3(O)C1)[C@@]1(OCOC)CC[C@H](CO)[C@@]1(C)C[C@H]2OCOC	resazurin	72 h	> 100
COc1cc2ncnc(Nc3ccc(F)c(Cl)c3)c2cc1NC(=O)N/N=C/c1cccn1CCN1CCOCC1	MTT	72 h	1.17
Oc1ccc(-c2ccc3ncnc(Nc4cccc(C(F)(F)F)c4)c3c2)cc1	MTT	24 h	6.19
COc1c2c(cc3c1OCO3)[C@]13C=C[C@H](OC)C[C@H]1N(C2)C[C@H]3OC(=O)c1cccc(C)c1	WST-1		> 10
O=c1c(O)c(-c2ccc(O)c(O)c2)oc2cc(O)cc(O)c12	WST-1	48 h	11.7
Oc1c(I)cc(I)c2cccnc12	MTT	48 h	75.1
COc1cccc2c1C(=O)c1c(O)c3c(c(O)c1C2=O)C[C@@](O)(C(=O)CO)C[C@@H]3O[C@H]1C[C@H](N)[C@H](O)[C@H](C)O1	MTT		3.39
O=C(/N=c1\scc(-c2ccccc2)n1C1CCCCC1)c1ccc2ccccc2c1		48 h	17.3
COc1ccc(S(=O)(=O)NN=Cc2cn(CCN3CCOCC3)c3ccccc23)cc1	MTT	48 h	62.8
O=C(N/N=C/c1cccn1CCCN1CCCCC1)Nc1cc2c(Nc3ccc(F)c(Cl)c3)ncnc2cc1O[C@H]1CCOC1	MTT	72 h	1.32
CCn1c(=N)c(C(=O)NCCOC)cc2c(=O)n3ccccc3nc21	MTT	72 h	> 100
Cc1ccc2nc(-c3c4ccccc4cc4ccccc34)[nH]c2c1	MTT	48 h	39
CS(=O)(=O)c1nc(N)n(-c2ccc(C(=O)O)cc2)n1	MTT		21.9
O=C(/C=C/c1ccc(O)c(O)c1)O[C@@H]1C[C@](O)(C(=O)O)C[C@@H](O)[C@H]1O	WST-1	48 h	9.5

Compound	technique	time	IC50 [µM]
COc1ccc(-c2nn(-c3ccc(S(C)(=O)=O)cc3)cc2C=N/N=c2\[nH]c(-c3ccc([N+](=O)[O-])cc3)cs2)cc1	MTT	48 h	2.15
CSc1nc(/N=C/c2cc(Br)ccc2O)n(-c2ccc(C(=O)O)cc2)n1	MTT		31.3
Cc1ccc2nc(-c3ccc(N(C)C)cc3)[nH]c2c1	MTT	48 h	47.7
COc1ccnc(-c2cc(OC)ccn2)c1	MTT	48 h	> 50
COc1cccc2c1C(=O)c1c(O)c3c(c(O)c1C2=O)C[C@@](O)(C(=O)CO)C[C@@H]3O[C@H]1C[C@H](N)[C@H](O)[C@H](C)O1		48 h	1.2
Cc1occc(=O)c1[O-].[Cl-].[W+4].c1cc[cH-]c1.c1cc[cH-]c1	MTT		330
C=CCn1c(-c2ccc(Cl)cc2)nc2ccc(C)cc21	MTT		22.2
Cc1nc(Nc2ncc(C(=O)Nc3c(C)cccc3Cl)s2)cc(N2CCN(CCO)CC2)n1	MTT	48 h	7.99
CSc1ccc(-c2nc3ccccc3[nH]2)cc1	MTT	48 h	33.2
CC(C)C[C@H](NC(=O)[C@H](Cc1ccccc1)NC(=O)c1cnccn1)B(O)O	ATP luminescence		0.0088
COc1cc(/C=N/c2nc(SC)nn2-c2ccc(C(=O)O)cc2)ccc1O	MTT		29.4
COc1cc2ncnc(Nc3ccc(F)c(Cl)c3)c2cc1NC(=O)N/N=C/CN1CCCCC1	MTT	72 h	6.42
FC(F)(F)c1cccc(Nc2ncnc3ccc(Nc4ccccc4)cc23)c1	MTT	24 h	11.4
O=[N+]([O-])c1ccc(-c2csc(Nc3ccc4c(O)ncnc4c3)n2)cc1	MTT		3.09
Cc1ccc2nc(-c3ccc(F)cc3)[nH]c2c1	MTT	48 h	38.6
COc1cc([C@@H]2c3cc4c(cc3[C@@H](O[C@@H]3O[C@@H]5CO[C@@H](C)O[C@H]5[C@H](O)[C@H]3O)[C@H]3COC(=O)[C@H]23)OCO4)cc(OC)c1O	MTT	48 h	32.8
c1cc2c(cc1CNCC1CCNCC1)OCO2	MTT	72 h	> 100
COc1cc2ncnc(Nc3ccc(F)c(Cl)c3)c2cc1NC(=O)N/N=C/CN1CCCC1	MTT	72 h	7.53
Fc1cccc(Cl)c1-c1nc2ccccc2[nH]1	MTT	48 h	> 100
O=C(NC(=S)N1CCCCC1)c1ccc2ccccc2c1		48 h	7.32
O=[N+]([O-])c1ccc(-c2nc3ccccc3n2Cc2ccccc2)cc1	MTT		9.56
O=Cc1ccc(-c2ccc3ncnc(Nc4cccc(C(F)(F)F)c4)c3c2)cc1	MTT	24 h	15.5
Clc1ccc(-c2nc3ccccc3[nH]2)cc1	MTT	48 h	67.1
COc1cccc2c1C(=O)c1c(O)c3c(c(O)c1C2=O)C[C@@](O)(C(=O)CO)C[C@@H]3O[C@H]1C[C@H](N)[C@H](O)[C@H](C)O1	SRB		0.06
